According to ChEMBL document CHEMBL4364354, “A Bioreductive Prodrug of Cucurbitacin B Significantly Inhibits Tumor Growth in the 4T1 Xenograft Mice Model” (ACS Med Chem Lett, 2019):
Activity calls are given as the source filed them. The rule behind the calls is not given here.

Tests used:
[1] = Drug uptake in human MCF7 cell lysate at 25 uM incubated for 24 hrs by HPLC analysis; assay type: ADME, subcellular; settings: mcf7, 24 h
Outline: (§1)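 MCF-7 cells were exposed to 25 μM prodrug for 24 h, then lysed. Prodrug concentrations in culture medium and in cell lysate were measured by HPLC against a calibration curve.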

[2] = Prodrug activation in human MCF7 cell cultured in DMEM medium with 10% FBS at 25 uM incubated for 24 hrs by HPLC analysis; assay type: cell-based; settings: mcf7, 24 h
[3] = biological target: T1, NAD(P)H dehydrogenase [quinone] 1 (Homo sapiens, UniProt P15559); test: Prodrug activation in human MCF7 cells assessed as NQO1-mediated cucurbitacin B formation by ESI-TOFMS analysis; assay type: cell-based
T1 sequence (P15559 whole entry): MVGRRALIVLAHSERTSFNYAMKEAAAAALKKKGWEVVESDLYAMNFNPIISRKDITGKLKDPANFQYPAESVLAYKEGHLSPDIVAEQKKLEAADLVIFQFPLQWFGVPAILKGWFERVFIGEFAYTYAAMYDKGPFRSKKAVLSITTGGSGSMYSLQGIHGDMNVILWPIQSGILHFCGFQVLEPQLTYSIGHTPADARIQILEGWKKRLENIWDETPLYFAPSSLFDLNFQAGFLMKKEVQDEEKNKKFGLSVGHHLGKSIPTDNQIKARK

[4] = Stability of the compound in DMEM medium with 10% FBS assessed as compound remaining incubated for 24 hrs by HPLC analysis
Outline: (§2)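 Prodrugs were held in DMEM with 10% FBS for up to 72 h. The fraction of intact compound remaining over time was followed by HPLC.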

[5] = biological target: T1, NAD(P)H dehydrogenase [quinone] 1; test: (§3) Prodrug activation in human MCF7 cells assessed as NQO1-mediated ((R)-6-((2S,8S,9R,10R,13R,14S,16R,17R)-2-(3-aminopropylcarbamoyloxy)-16-hydroxy-4,4,9,13,14-pentamethyl-3,11-dioxo-2,3,4,7,8,9,10,11,12,13,14,15,16,17-tetradecahydro-1H-cyclopenta[a]phenanthren-17-yl)-6-hydroxy-2-methyl-5-oxohept-3-en-2-yl acetate metabolite formation at 25 uM incubated for 24 hrs by HPLC analysis; assay type: ADME, cell-based; settings: mcf7, 24 h
MCF7 [6] = test: Cytotoxicity against human MCF7 cells assessed as reduction in cell viability incubated for 48 hrs in presence of NQO1 inhibitor dicoumarol by MTT assay; assay type: functional, cell-based; settings: MCF7, 48 h
Outline: (§4)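 MTT assay on MCF-7 breast cancer cells and noncancerous Vero cells, with tamoxifen as positive control. One MCF-7 arm was pretreated with the NQO1 inhibitor dicoumarol. IC50 values are from three experiments. Cytotoxicity index is the IC50 of the prodrug in Vero cells relative to the parent cucurbitacin B IC50 in Vero cells.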

[7] = biological target: T1, NAD(P)H dehydrogenase [quinone] 1; test: Prodrug activation in human MCF7 cell lysate assessed as NQO1-mediated tetrahydropyrimidin-2(1H)-one formation at 25 uM incubated for 24 hrs by HPLC analysis; assay type: subcellular; settings: mcf7, 24 h
[8] = biological target: T1, NAD(P)H dehydrogenase [quinone] 1; test: Prodrug activation in human MCF7 cells assessed as NQO1-mediated CuB release at 25 uM incubated for 24 hrs by HRMS analysis; assay type: cell-based; settings: mcf7, 24 h
[9] = biological target: T1, NAD(P)H dehydrogenase [quinone] 1; test: Prodrug activation in human MCF7 cells assessed as appearance of extended m/z range to 1000 at 25 uM measured after 24 hrs by HRMS analysis; assay type: cell-based; settings: mcf7, 24 h
[10] = biological target: T1, NAD(P)H dehydrogenase [quinone] 1; test: Prodrug activation in human MCF7 cells assessed as NQO1-mediated CuB release in cell lysate at 25 uM incubated for 24 hrs by HPLC analysis; assay type: subcellular; settings: mcf7, 24 h
[11] = biological target: T1, NAD(P)H dehydrogenase [quinone] 1; test: Prodrug activation in human MCF7 cells assessed as NQO1-mediated ((R)-6-((2S,8S,9R,10R,13R,14S,16R,17R)-2-(3-aminopropylcarbamoyloxy)-16-hydroxy-4,4,9,13,14-pentamethyl-3,11-dioxo-2,3,4,7,8,9,10,11,12,13,14,15,16,17-tetradecahydro-1H-cyclopenta[a]phenanthren-17-yl)-6-hydroxy-2-methyl-5-oxohept-3-en-2-yl acetate formation by ESI-TOFMS analysis; assay type: cell-based
[12] = biological target: T1, NAD(P)H dehydrogenase [quinone] 1; test: as §3, with “acetate” for “acetate metabolite”, “HRMS” for “HPLC”; assay type: cell-based; settings: mcf7, 24 h
Vero = test: Cytotoxicity against African green monkey Vero cells assessed as reduction in cell viability incubated for 48 hrs by MTT assay; assay type: cell-based; settings: Chlorocebus sabaeus; outline: as §4
[13] = Cytotoxicity index, ratio of compound IC50 to cucurbitacin B IC50 for cytotoxicity against African green monkey Vero cells by MTT assay; assay type: cell-based; settings: chlorocebus sabaeus, read-out: Ratio IC50; outline: as §4
MCF7 [14] = test: Cytotoxicity against human MCF7 cells assessed as reduction in cell viability incubated for 48 hrs by MTT assay; assay type: functional, cell-based; settings: for IC50: MCF7, 48 h; outline: as §4
[15] = Stability of the compound in DMEM medium with 10% FBS incubated for 72 hrs by HPLC analysis; outline: as §2
[16] = biological target: T1, NAD(P)H dehydrogenase [quinone] 1; test: Prodrug activation in human MCF7 cells assessed as NQO1-mediated 6-hydroxy-4,4,5,7,8-pentamethylchroman-2-one formation at 25 uM incubated for 24 hrs by HRMS analysis; assay type: cell-based; settings: mcf7, 24 h
[17] = Drug uptake in human MCF7 cells assessed as compound remaining in culture medium at 25 uM incubated for 24 hrs by HPLC analysis; assay type: ADME, cell-based; settings: mcf7, 24 h; outline: as §1
[18] = Toxicity in BALB/c mouse implanted with mouse 4T1 cells assessed as body weight at 5 mg/kg/day, ip for 2 weeks measured during compound dosing (reference value: -1.48 %); assay type: organism-based; settings: in vivo, 336 h
4T1 [19] = test: Antitumor activity against mouse 4T1 cells implanted in BALB/c mouse assessed as tumor growth inhibition at 5 mg/kg/day, ip for 2 weeks measured daily during compound dosing by digital caliper method relative to control; assay type: functional; settings: 4T1, ip, 336 h, read-out: TGI
[20] = Toxicity in BALB/c mouse implanted with mouse 4T1 cells assessed as death at 3 mg/kg/day, ip measured after 1 day; assay type: organism-based; settings: in vivo, 24 h
Outline: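 BALB/c mice carrying 4T1 breast cancer cell tumours received the test agent once a day, dosed in mg/kg/d. An untreated control group ran alongside. Tumour volume and body weight were followed over the treatment period, survival was recorded after dosing began, and tumours were excised and weighed after sacrifice.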

4T1 [21] = test: Antitumor activity against mouse 4T1 cells xenografted in BALB/c mouse assessed as tumor weight at 3 to 10 mg/kg/day, ip for 2 weeks (reference value: 500 to 700 mg); assay type: functional
[22] = Toxicity in BALB/c mouse implanted with mouse 4T1 cells assessed as body weight at 3 mg/kg/day, ip for 2 weeks measured daily during compound dosing (reference value: -1.48 %); assay type: organism-based; settings: in vivo, 336 h
[23] = biological target: T1, NAD(P)H dehydrogenase [quinone] 1; test: Prodrug activation in human MCF7 cells assessed as NQO1-mediated (R)-6-hydroxy-6-((2S,8S,9R,10R,13R,14S,16R,17R)-16-hydroxy-4,4,9,13,14-pentamethyl-2-(methyl(3-(methylamino)propyl)carbamoyloxy)-3,11-dioxo 2,3,4,7,8,9,10,11,12,13,14,15,16,17-tetradecahydro-1H-cyclopenta[a]phenanthren-17-yl)-2-methyl-5-oxohept-3-en-2-yl acetate formation by ESI-TOFMS analysis; assay type: cell-based
[24] = biological target: T1, NAD(P)H dehydrogenase [quinone] 1; test: Prodrug activation in human MCF7 cell lysate assessed as NQO1-mediated 1,3-dimethyltetrahydropyrimidin-2(1H)-one formation at 25 uM incubated for 24 hrs by HPLC analysis; assay type: subcellular; settings: mcf7, 24 h
[25] = Toxicity in BALB/c mouse implanted with mouse 4T1 cells assessed as body weight at 10 mg/kg/day, ip for 2 weeks measured daily during compound dosing (reference value: -1.48 %); assay type: organism-based; settings: in vivo, 336 h
[26] = biological target: T1, NAD(P)H dehydrogenase [quinone] 1; test: (§5) Prodrug activation in human MCF7 cells assessed as NQO1-mediated (R)-6-hydroxy-6-((2S,8S,9R,10R,13R,14S,16R,17R)-16-hydroxy-4,4,9,13,14-pentamethyl-2-(methyl(3-(methylamino)propyl)carbamoyloxy)-3,11-dioxo 2,3,4,7,8,9,10,11,12,13,14,15,16,17-tetradecahydro-1H-cyclopenta[a]phenanthren-17-yl)-2-methyl-5-oxohept-3-en-2-yl acetate metabolite formation at 25 uM incubated for 24 hrs by HPLC analysis; assay type: ADME, cell-based; settings: mcf7, 24 h
4T1 [27] = test: Antitumor activity against mouse 4T1 cells implanted in BALB/c mouse assessed as tumor growth inhibition at 3 to 10 mg/kg/day, ip for 2 weeks measured daily during compound dosing by digital caliper method; assay type: functional, organism-based
[28] = biological target: T1, NAD(P)H dehydrogenase [quinone] 1; test: as §5, with “acetate” for “acetate metabolite”, “HRMS” for “HPLC”; assay type: cell-based; settings: mcf7, 24 h

Drug uptake [1] | Drug metabolism [3] | Drug metabolism [8] | Drug metabolism [9] | Drug metabolism [10] | Drug metabolism [16] | Structure (SMILES) | Stability [4] | IC50 (MCF7 [6]) | IC50 (Vero) | selectivity ratio [13] | IC50 (MCF7 [14]) | Stability [15] | Activity (Vero) | inhibition (MCF7 [14]) | other results
Not Active | Metabolite_Detected | Metabolite_Detected | Metabolite_Notdetected | Metabolite_Detected | Metabolite_Detected | CC(=O)OC(C)(C)/C=C/C(=O)[C@](C)(O)[C@H]1[C@H](O)C[C@@]2(C)[C@@H]3CC=C4[C@@H](C[C@H](OC(=O)NCCCNC(=O)CC(C)(C)C5=C(C)C(=O)C(C)=C(C)C5=O)C(=O)C4(C)C)[C@]3(C)C(=O)C[C@]12C | > 90% | > 100 µM | 1.87 µM | 46.8 | 15.4 µM | Stable |  |  | Drug metabolism [2]: Metabolite_Detected; Drug metabolism [5]: Metabolite_Detected; Drug metabolism [7]: Metabolite_Notdetected; Drug metabolism [11]: Metabolite_Detected; Drug metabolism [12]: Metabolite_Detected
Not Active | Metabolite_Detected | Metabolite_Detected | Metabolite_Notdetected | Metabolite_Detected | Metabolite_Detected | CC(=O)OC(C)(C)/C=C/C(=O)[C@](C)(O)[C@H]1[C@H](O)C[C@@]2(C)[C@@H]3CC=C4[C@@H](C[C@H](OC(=O)CC(C)(C)C5=C(C)C(=O)C(C)=C(C)C5=O)C(=O)C4(C)C)[C@]3(C)C(=O)C[C@]12C | > 90% | > 100 µM | 0.07 µM | 1.75 | 16.6 µM | Stable |  |  | Drug uptake [17]: 6.21 µM
 |  |  |  |  |  | CC/C(=C(\c1ccccc1)c1ccc(OCCN(C)C)cc1)c1ccccc1 [TAMOXIFEN] |  |  |  |  |  |  |  |  | Activity [18]: 4.99%; inhibition in vivo at 5 mg/kg/day (4T1 [19]): 55%
 |  |  |  |  |  | CN1CCCN(C)C1=O |  |  |  |  |  |  | Non-Toxic | inactive | 
 |  |  |  |  |  | Cc1c(C)c2c(c(C)c1O)C(C)(C)CC(=O)O2 |  |  |  |  |  |  | Non-Toxic | inactive | 
 |  |  |  |  |  | CC(=O)OC(C)(C)/C=C/C(=O)[C@](C)(O)[C@H]1[C@H](O)C[C@@]2(C)[C@@H]3CC=C4[C@@H](C[C@H](O)C(=O)C4(C)C)[C@]3(C)C(=O)C[C@]12C |  | 9.72 µM | 0.04 µM |  | 12 µM |  |  |  | Activity [20]: Toxic
 |  |  |  |  |  | Cc1c2ccncc2c(C)c2c1[nH]c1ccccc12 [ELLIPTECINE] |  |  | 4.06 µM |  |  |  |  |  | 
 |  |  |  |  |  | O=C1NCCCN1 |  |  |  |  |  |  | Non-Toxic | inactive | 
Not Active | Metabolite_Detected | Metabolite_Detected | Metabolite_Notdetected | Metabolite_Detected | Metabolite_Detected | CC(=O)OC(C)(C)/C=C/C(=O)[C@](C)(O)[C@H]1[C@H](O)C[C@@]2(C)[C@@H]3CC=C4[C@@H](C[C@H](OC(=O)N(C)CCCN(C)C(=O)CC(C)(C)C5=C(C)C(=O)C(C)=C(C)C5=O)C(=O)C4(C)C)[C@]3(C)C(=O)C[C@]12C | > 90% | > 100 µM | 12.4 µM | 310 | 18.1 µM | Stable |  |  | Activity [18]: 5.27%; Activity (4T1 [21]): <400 mg; Activity [22]: 6.46%; Drug uptake [17]: 8.39 µM; Drug metabolism [23]: Metabolite_Detected; Drug metabolism [24]: Metabolite_Notdetected; Activity [25]: -2.49%; Drug metabolism [26]: Metabolite_Detected; inhibition in vivo at 5 mg/kg/day (4T1 [19]): 53.8%; TGI (4T1 [27]): Active; Drug metabolism [28]: Metabolite_Detected
